Compound activity as filed in PubChem.
This is a sample that favours compounds with a hit; in the whole collection about 2.2% have one here.
Neddyl block = inhibitors of human cullin neddylation; calls only at 25 µM; P61081+Q13564; actives 0.58% (n = 360,000); TR-FRET cullin neddylation, biochemical; in the data active means inhibition above about 36%
Target sequence (P61081 whole entry, looked up): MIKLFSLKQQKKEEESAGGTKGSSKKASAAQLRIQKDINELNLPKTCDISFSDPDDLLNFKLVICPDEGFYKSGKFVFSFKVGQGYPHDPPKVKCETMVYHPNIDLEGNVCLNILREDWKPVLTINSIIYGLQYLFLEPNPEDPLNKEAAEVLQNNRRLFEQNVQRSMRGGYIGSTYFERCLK
Target sequence (Q13564 whole entry, looked up): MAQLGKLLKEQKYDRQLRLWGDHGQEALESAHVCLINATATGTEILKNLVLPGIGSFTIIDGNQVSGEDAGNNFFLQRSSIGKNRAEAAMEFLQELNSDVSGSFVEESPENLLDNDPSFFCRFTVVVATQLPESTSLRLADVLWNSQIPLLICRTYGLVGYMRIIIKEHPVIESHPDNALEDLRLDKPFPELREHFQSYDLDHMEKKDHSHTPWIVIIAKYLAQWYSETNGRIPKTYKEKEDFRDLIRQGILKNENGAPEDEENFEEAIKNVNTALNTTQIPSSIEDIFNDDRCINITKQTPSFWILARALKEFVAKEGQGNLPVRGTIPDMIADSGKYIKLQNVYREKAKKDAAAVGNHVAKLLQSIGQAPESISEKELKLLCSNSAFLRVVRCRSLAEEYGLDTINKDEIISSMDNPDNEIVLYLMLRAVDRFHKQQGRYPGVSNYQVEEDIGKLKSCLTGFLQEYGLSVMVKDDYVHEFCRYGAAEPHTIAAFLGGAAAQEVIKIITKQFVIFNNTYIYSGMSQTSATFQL
KLK7 zymogen act = activates the human kallikrein-7 zymogen; actives 0.9% (n = 370,000); activation, % at 7 µM; purified proKLK7, EDANS-DABCYL substrate fluorescence; 100% is mature enzyme control, 0% vehicle;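 active means activation above the mean of all tested compounds plus 3 SD, computed per campaign excluding outliers beyond control limits, cut at about 13% in these data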
MT1-MMP act inh = MT1-MMP (human) activation inhibition. P50281. HT1080 RFP-PRO-GFP cells, GFP/RFP ratio fluorescence, overnight; percent of plate control window, DMSO zero. GFP/RFP ratio change, % at 20 µM. actives 0.061% (n = 360,000). AID 651647;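 active means GFP/RFP ratio change of at least 30% with cell ATP level not reduced by more than half and red fluorescence within 50% of control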
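Read-out: GFP/RFP fluorescence ratio; Test system: RFP-PRO-GFP reporter HT1080 cells; Compound dosing: single-point 20 µM compound, 1% DMSO; Times: overnight compound exposure at 37 °C.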
DDE Tn7 FP inh = DD(E)-Tn7 binding inhibition, primary FP screen | P02675 | FP displacement of FITC-Tn7 peptide from fibrin DD(E); 0% = median of compound wells per plate | inhibition, % at 8.3 µM | actives 0.13% (n = 370,000);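 active means inhibition above the mean of compounds falling within the control limits plus 3 SD of them, cut at about 14% in these data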;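 further: 0% = plate median of compound wells and 100% = 10 µM Aha-Tn7 peptide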
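Assay system: Human fibrin DD(E) protein | Medium: Tris buffer with calcium and detergent, pH 7.8 | Reagent: 0.1 µM fluorescent Tn7 | Compound dosing: Single point at 8.3 µM | Times: 10 min preincubation, 3 h with tracer, room temperature | Detection: Fluorescence polarization of the labelled Tn7 tracer | Controls: Aha-Tn7 high control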
SKN-1 block = inhibitors of C. elegans SKN-1; C. elegans VP596 Pgst-4::GFP/RFP ratio, acrylamide-induced, 24 h; actives 0.49% (n = 360,000); AID 624304; inhibition, % at 21.8 µM;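 active means interference check ratio from 0.5 to 1.5 plus GFP to RFP signal ratio inhibition reaching or exceeding a fixed threshold, cut at about 30% in these data, passing the limit was not always enough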
DDE Tn6 FP inh = inhibitors of Tn6 peptide binding to human fibrin DD(E); P02675; inhibition, % at 8.3 µM; Fibrin DD(E) TRITC-Tn6 fluorescence polarization displacement; actives 0.21% (n = 370,000);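 active means inhibition above a per-campaign cutoff: mean of compounds within control limits plus 3 SD, cut at about 15% in these data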;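 further: 0% = median of all compound wells on the plate and 100% = blocking peptide control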
KLK7 act conf = confirmation of human kallikrein-7 zymogen activators; actives 68% (n = 3,200); activation, % at 7 µM; AID 686949; purified proKLK7, EDANS-DABCYL substrate fluorescence; scaled: vehicle 0, mature enzyme 100; shares compounds with KLK7 zymogen act;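 active means activation, as change over the incubation, above the mean of all tested compounds plus 3 SD, cut at about 13% in these data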
EDANS interfere = counter-screen for kallikrein-7 activators: EDANS-DABCYL optical interference. shares compounds with KLK7 zymogen act. EDANS-DABCYL substrate fluorescence interference, no enzyme, 4 h; solvent 0%, active enzyme control 100%. activation, % at 7 µM. actives 80% (n = 3,200);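 active means activation above the all-compound mean plus 3 SD, ignoring values outside control-based bounds, cut at about 4.8% in these data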;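 further: value is the 4 h activation minus the activation read at time zero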
K7 EDANS ctr = counter-screen for kallikrein-7 activators: EDANS-DABCYL interference, dose response; shares compounds with KLK7 zymogen act; EC50, µM; actives 20% (n = 250); EDANS-DABCYL peptide fluorescence interference, no enzyme;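 active means compounds that raise the fluorescence signal in this interference counterscreen, with EC50 at or below 10 µM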;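 further: intact quenched peptide substrate alone read at 355 nm excitation and 520 nm emission; signal is fluorescence gain from T0 to T4 after four hours at room temperature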
An asterisk follows results filed as active; i = inactive; x = no result given.

SMILES	Neddyl block	KLK7 zymogen act	MT1-MMP act inh	DDE Tn7 FP inh	SKN-1 block	DDE Tn6 FP inh	KLK7 act conf	EDANS interfere	others
O=C1c2ccccc2NC(c2ccccc2)N1Cc1ccco1 (stereo not drawn)	x	17*	-1	2	0	10	17*	7.5*	K7 EDANS ctr=>70
CC(=O)Oc1cc(OC(C)=O)c2c(C)cc(=O)oc2c1	x	50*	1	-4	-4	2	550*	534*
Cc1cc(C)n2nc(-c3ccccc3)cc2n1	x	0	-5	6	5	9	x	x
C(=N\N=C\c1cccnc1)/c1cccnc1	i	x	-1	x	15	x	x	x
CC(C)OC(=O)CC(=O)CSc1nc2c(cc1C#N)CCCC2	x	20*	12	0	3	7	71*	77*
COc1ccc(CC(=O)OCC(=O)NC2CCCCCC2)cc1OC	i	1	0	-4	2	-9	x	x
COc1cc(/C=C2\CCCc3c2nc2ccccc2c3C(=O)O)cc(Br)c1O	i	1	-6	-2	10	5	x	x
N#CCc1ccc(-c2cccc3nccn23)cc1	x	22*	0	-1	9	1	13*	26*
Cc1ccc(N(CC(=O)N2CCOCC2)S(C)(=O)=O)cc1	i	0	2	2	2	7	x	x
COC(=O)Cc1cc(=O)oc2cc(O)ccc12	x	50*	0	9	8	-6	75*	69*
COc1cccc(Nc2nc(-c3ccc4c(c3)OCCO4)cs2)c1	i	-2	-2	4	9	0	x	x
CCOC(=O)c1[nH]c2c(c1-c1ccccc1)C(=O)CC(c1ccc(OC)c(OC)c1)C2 (stereo not drawn)	i	0	-3	0	15	-1	x	x
CCOC(=O)N1CCC(NC(=O)CC2C(=O)NCCN2Cc2cccc(F)c2F)CC1 (stereo not drawn)	i	1	1	1	9	3	x	x
CCOC(=O)c1sc(NC(NC(=O)c2ccco2)(C(=O)OC)C(F)(F)F)nc1C (stereo not drawn)	i	0	0	5	-4	3	x	x
CCN(CC)CCNc1cc(C)c(C#N)c2nc3ccccc3n12	x	132*	-6	-2	18	5	10	5.4*
CC[C@]12c3[nH]c4cc(-c5ccco5)ccc4c3CCN1C(=O)[C@@H](CC(=O)NCCCN(C)C)C[C@@H]2C(=O)N1CCN(C(=O)c2ccco2)CC1	x	84*	1	-10	3	-1	47*	63*
CCN(CC)CCCNc1cc(C(F)(F)F)c(C#N)c2nc3ccccc3n12	x	53*	-31	1	13	6	-7	-11
Cc1nc2ccccc2c(=O)n1NC(=O)C1CCC(C(C)(C)C)CC1 (stereo not drawn)	i	0	5	-5	-6	4	x	x
COc1ccc(OC)c(/C=N\NC(=O)c2c(C)nc3cc(C)ccn23)c1	x	16*	-1	-1	8	2	24*	-10	K7 EDANS ctr=>70
O=C(Nc1c(-c2ccc(C(F)(F)F)cc2)nc2ncccn12)C1CC1	x	27*	x	-1	x	6	29*	27*
Cc1nnc(SCC(=O)N2CCN(S(=O)(=O)c3ccccc3)CC2)[nH]c1=O	i	0	2	-5	11	5	x	x
Cc1cc(NC2CCCC2)n2nc(C)c(-c3ccccc3)c2n1	x	1	2	1	22	5	x	x
Cc1ccsc1/C=N/NC(=O)CNC(=O)c1ccc(S(=O)(=O)N(C)C)cc1	i	0	-4	5	-1	-1	x	x
Cc1nc(C(=O)NCCO)cc2c1[nH]c1ccccc12	i	8	3	-7	-11	-5	x	x
C=CCn1c(=NC(=O)c2ccc(S(=O)(=O)N3CCc4ccccc4C3)cc2)sc2cc(S(N)(=O)=O)ccc21	i	66*	-3	-2	14	0	70*	-208	K7 EDANS ctr=>69
SMILES	Neddyl block	KLK7 zymogen act	MT1-MMP act inh	DDE Tn7 FP inh	SKN-1 block	DDE Tn6 FP inh	KLK7 act conf	EDANS interfere	others
CCOC(=O)c1oc2ccccc2c1NC(=O)c1ccc2c(c1)OCO2	i	0	5	-7	9	-1	x	x
Cc1oc2c(CN3CCCC3)c(O)ccc2c(=O)c1-c1ccc(Br)cc1	x	15*	-4	-2	10	3	35*	30*	K7 EDANS ctr=>69
NC(CSC1(c2ccc(F)cc2)c2ccccc2-c2ccccc21)C(=O)O (stereo not drawn)	i	0	6	-3	33	8	x	x
Nc1nc2ccc(Cl)cc2cc1C(=O)NCCCN1CCOCC1	x	19*	0	4	-3	6	15*	12*	K7 EDANS ctr=i
CC(C)(C)N1Cc2nnn(CC3CCCCC3)c2-c2ccccc2S1(=O)=O	x	0	x	-4	x	3	x	x
COc1ccc(/C=N/NC(=O)Cc2ccc(Cl)cc2)cc1OC	i	-1	-2	4	2	4	x	x
CNc1cncc(-c2cccc(C(=O)N(C)C)c2)n1	x	51*	-7	-5	-1	7	60*	63*
CCc1cc(=O)oc2c(CNCc3ccccc3F)c(O)c(Cl)cc12	x	36*	1	-5	-2	-4	61*	66*
CC1=CC(c2ccccc2)n2nc(N3C(=O)CCC3=O)nc2N1 (stereo not drawn)	x	76*	4	0	-7	5	112*	142*
COc1ccc2cc([C@H](C)C(=O)OCc3cn(CC(=O)c4ccc(O)cc4)nn3)ccc2c1	i	0	4	0	-7	1	x	x
CN(C)C(=O)COC(=O)c1cc(Cl)cc(Cl)c1N	x	25*	0	-1	-14	5	24*	31*
COCCNC(=S)N(CCCO)Cc1cc2cc3c(cc2[nH]c1=O)OCO3	i	1	0	2	5	-1	x	x
